# Reference: ChEMBL document CHEMBL1128172, “Structure-activity relationships of cyclic pentapeptide endothelin A receptor antagonists” (J Med Chem, 1995)
# Where a SMILES comes first, the peptide text is derived from it.
# Key:
# [1] = Solubility in saline; format: physicochemical; settings: for solubility: saline, read-out: S
# In short: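 Measured on the sodium salts, dissolved in saline.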
# [2] = biological target: T1, Endothelin receptor type B (Sus scrofa, UniProt P35463); test: Inhibitory effect against porcine Endothelin B receptor
# T1 sequence (P35463 whole entry): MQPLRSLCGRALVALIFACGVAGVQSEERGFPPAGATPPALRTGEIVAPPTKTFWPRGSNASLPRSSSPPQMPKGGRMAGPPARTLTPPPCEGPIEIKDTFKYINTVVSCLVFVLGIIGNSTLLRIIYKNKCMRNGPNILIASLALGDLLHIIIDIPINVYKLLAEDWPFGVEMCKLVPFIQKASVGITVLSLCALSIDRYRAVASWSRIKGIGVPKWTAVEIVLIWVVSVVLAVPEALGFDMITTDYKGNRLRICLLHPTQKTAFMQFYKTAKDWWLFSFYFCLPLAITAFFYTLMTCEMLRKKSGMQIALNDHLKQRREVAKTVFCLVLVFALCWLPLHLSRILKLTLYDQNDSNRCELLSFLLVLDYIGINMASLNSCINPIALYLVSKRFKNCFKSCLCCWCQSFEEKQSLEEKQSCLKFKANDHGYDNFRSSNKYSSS
# [3] = biological target: T2, Endothelin receptor type B (Homo sapiens, UniProt P24530); test: Inhibitory effect against Human Endothelin B receptor
# T2 sequence (P24530 whole entry): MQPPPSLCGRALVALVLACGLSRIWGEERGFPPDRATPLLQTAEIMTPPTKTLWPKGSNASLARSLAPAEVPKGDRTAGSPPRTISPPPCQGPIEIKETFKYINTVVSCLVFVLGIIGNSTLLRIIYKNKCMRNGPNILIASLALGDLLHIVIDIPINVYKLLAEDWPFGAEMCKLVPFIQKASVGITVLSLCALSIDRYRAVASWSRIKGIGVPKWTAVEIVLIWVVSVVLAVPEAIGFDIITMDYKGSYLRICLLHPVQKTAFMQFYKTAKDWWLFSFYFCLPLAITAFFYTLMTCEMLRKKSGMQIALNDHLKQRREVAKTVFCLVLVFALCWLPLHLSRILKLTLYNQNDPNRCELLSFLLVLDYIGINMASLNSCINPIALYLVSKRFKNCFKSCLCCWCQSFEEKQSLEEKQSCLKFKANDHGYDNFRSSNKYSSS
# Endothelin-1 receptor [4] = biological target: T3, Endothelin-1 receptor (Sus scrofa, UniProt Q29010); test: The compound was tested for binding inhibitory activity against Endothelin A receptor from porcine aortic smooth muscle membranes.
# T3 sequence (Q29010 whole entry): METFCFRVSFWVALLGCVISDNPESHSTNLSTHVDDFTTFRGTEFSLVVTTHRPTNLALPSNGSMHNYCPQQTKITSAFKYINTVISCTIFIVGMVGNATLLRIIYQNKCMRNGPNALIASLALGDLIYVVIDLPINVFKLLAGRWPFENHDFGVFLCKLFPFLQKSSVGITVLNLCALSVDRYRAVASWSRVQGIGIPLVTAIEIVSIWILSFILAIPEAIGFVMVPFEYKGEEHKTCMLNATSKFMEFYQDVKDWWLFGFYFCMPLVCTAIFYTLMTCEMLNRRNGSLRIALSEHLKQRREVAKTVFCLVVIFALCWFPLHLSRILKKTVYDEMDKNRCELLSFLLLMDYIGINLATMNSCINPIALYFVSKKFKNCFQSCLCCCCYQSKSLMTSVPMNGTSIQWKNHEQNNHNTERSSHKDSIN
# Endothelin-1 receptor [5] = biological target: T3, Endothelin-1 receptor; test: Inhibitory effect against porcine Endothelin A receptor
# In short: (§1)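 [125I]ET-1 displacement from porcine aortic smooth muscle membranes, which are rich in ETA receptors. The IC50 is taken at the high-affinity sites and averaged over more than three independent experiments. The protocol follows an earlier report.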
# Endothelin-1 receptor [6] = biological target: T4, Endothelin-1 receptor (Homo sapiens, UniProt P25101); test: Inhibitory effect against Human Endothelin A receptor
# T4 sequence (P25101 whole entry): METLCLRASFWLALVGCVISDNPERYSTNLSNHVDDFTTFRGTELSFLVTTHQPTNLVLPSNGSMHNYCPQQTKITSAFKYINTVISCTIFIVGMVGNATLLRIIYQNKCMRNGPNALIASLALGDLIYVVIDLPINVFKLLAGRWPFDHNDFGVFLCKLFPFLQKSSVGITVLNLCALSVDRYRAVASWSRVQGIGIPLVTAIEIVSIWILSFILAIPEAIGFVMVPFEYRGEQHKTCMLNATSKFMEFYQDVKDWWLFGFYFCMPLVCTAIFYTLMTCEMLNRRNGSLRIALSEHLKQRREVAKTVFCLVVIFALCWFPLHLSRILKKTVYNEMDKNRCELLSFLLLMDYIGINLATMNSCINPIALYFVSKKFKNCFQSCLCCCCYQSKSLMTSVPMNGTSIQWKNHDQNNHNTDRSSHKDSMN
# In short: (§2)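 Competition binding of 12 pM [125I]ET-1 to membranes from human neuroblastoma SK-N-MC cells (ETA) or Girardi heart cells (ETB), with increasing test compound, in 50 mM Tris/HCl pH 7.4 with protease inhibitors, 1 mM EDTA and 0.3% BSA. Incubated 4 h at 25 °C, filtered, washed, gamma-counted. Nonspecific binding defined with 0.2 μM ET-1. Values are the average of two independent experiments.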
# Endothelin-1 receptor [7] = biological target: T3, Endothelin-1 receptor; test: Inhibitory effect against porcine ET-A receptor; in short: as §1
# Endothelin-1 receptor [8] = biological target: T4, Endothelin-1 receptor; test: Inhibitory effect against Human ET-A receptor; in short: as §2
# Sus scrofa = species on record: Sus scrofa; test: Anti vasoconstriction activity was evaluated in isolated porcine coronary arteries; format: functional; settings: read-out: pA2 (converted)
SMILES,solubility [1] [µg/mL],IC50 [2] [nM],IC50 [3] [nM],IC50 max (Endothelin-1 receptor [4]) [nM],IC50 (Endothelin-1 receptor [5]) [nM],IC50 (Endothelin-1 receptor [6]) [nM],IC50 (Endothelin-1 receptor [7]) [nM],IC50 (Endothelin-1 receptor [8]) [nM],Kb (Sus scrofa) [nM],S ([1]; buffer) [mg/mL]
"CC[C@H](C)[C@H]1NC(=O)[C@H](C)NC(=O)[C@@H](CCC(=O)O)NC(=O)[C@@H](Cc2c[nH]c3ccccc23)NC(=O)[C@H](CC(C)C)NC1=O (HELM PEPTIDE1{A.[CC[C@H](C)[C@@H](N[*:1])C(=O)[*:2]].L.[dW].[dE]}$PEPTIDE1,PEPTIDE1,1:R1-5:R2$$$V2.0)",210,> 100000,> 100000,1400,1400,590,–,–,–,–
"CC(C)C[C@@H]1NC(=O)[C@@H](C2CCCC2)NC(=O)[C@@H]2CCCN2C(=O)[C@@H](CC(=O)O)NC(=O)[C@@H](Cc2c[nH]c3ccccc23)NC1=O (single isomer, unassigned)",> 100000,4800,21000,4,–,–,4,3.4,31.6,–
"CC(C)C[C@@H]1NC(=O)[C@@H](C(C)C)NC(=O)[C@@H]2CCCN2C(=O)[C@@H](CC(=O)O)NC(=O)[C@@H](Cc2c[nH]c3ccccc23)NC1=O (single isomer, unassigned)",–,–,–,22,–,8.3,–,–,39.8,> 1000
"CC(C)C[C@@H]1NC(=O)[C@@H](C(C)C)NC(=O)[C@@H]2CCCN2C(=O)[C@@H](CS(=O)(=O)O)NC(=O)[C@@H](Cc2c[nH]c3ccccc23)NC1=O (single isomer, unassigned)",> 10000,30000,> 100000,21,21,30,–,–,39.8,–
"CC(C)C[C@@H]1NC(=O)[C@@H](c2cccs2)NC(=O)[C@@H]2CCCN2C(=O)[C@@H](CC(=O)O)NC(=O)[C@@H](Cc2c[nH]c3ccccc23)NC1=O (single isomer, unassigned)",4000,19000,55000,3,–,–,3,1.2,7.94,–
